Measured values collected from several papers.
Observed: enzyme activity
Mode: inhibitor
PIK3CB: Phosphatidylinositol 4,5-bisphosphate 3-kinase catalytic subunit beta isoform (PIK3CB, Homo sapiens, UniProt P42338)
PIK3CA: Phosphatidylinositol 4,5-bisphosphate 3-kinase catalytic subunit alpha isoform (PIK3CA, Homo sapiens, UniProt P42336)
KDR: Vascular endothelial growth factor receptor 2 (KDR, Homo sapiens, UniProt P35968)

SMILES	target	test	IC50 [µM]
O=C1C(=Nc2ccc(Cl)cc2)c2ccccc2N1Cc1ccc([N+](=O)[O-])cc1	PIK3CB	ADP detection	0.00773
CC(=O)OC[C@H]1O[C@@H]([S-])[C@H](OC(C)=O)[C@@H](OC(C)=O)[C@@H]1OC(C)=O.CCP(CC)CC.[Au+]	Thioredoxin reductase 1, cytoplasmic (TXNRD1, Homo sapiens, UniProt Q16881)	absorbance	0.397
CN(C)C(=O)c1cc2cnc(Nc3cc(C(F)(F)F)c(-c4ccc5c(=O)cc(N6CCOCC6)oc5c4)cn3)nc2n1C1CCCC1	PIK3CA	radiometric	> 10
O=[N+]([O-])c1cc(Br)c(O)c(C=NNc2ccc(Cl)cc2)c1	KDR	ATP luminescence	7.7
CN(C)C(=O)c1cc2cnc(Nc3ccc(-c4ccc5c(=O)cc(N6CCOCC6)oc5c4)cc3)nc2n1C1CCCC1	PIK3CA	radiometric	5.78
CC1=C(/C=C/C(C)=C/C=C/C(C)=C/C=C/C=C(C)/C=C/C=C(C)/C=C/C2=C(C)CCCC2(C)C)C(C)(C)CCC1	KDR	TR-FRET	> 40
CNC(=O)[C@H](Cc1c[nH]c2ccccc12)NC(=O)[C@@H](CC(=O)NO)CC(C)C	Macrophage metalloelastase (MMP12, Homo sapiens, UniProt P39900)	–	0.000328
O=C1Nc2ccccc2C1=Nc1cccc(Cl)c1	PIK3CB	ADP detection	0.511
CN(C)C(=O)c1cc2cnc(Nc3cc(C(=O)O)cc(-c4cccc5c(=O)cc(N6CCOCC6)oc45)c3)nc2n1C1CCCC1	PIK3CA	radiometric	1.59
O=C1C(=Nc2ccccc2I)c2ccccc2N1Cc1ccc(Br)cc1	PIK3CA	ADP detection	0.298
O=[N+]([O-])c1cc(Br)c(O)c(C=NNc2ccc(C(F)(F)F)cc2)c1	KDR	ATP luminescence	8.95
CN(C)C(=O)c1cc2cnc(Nc3cncc(-c4cccc5c(=O)cc(N6CCOCC6)oc45)c3)nc2n1C1CCCC1	PIK3CA	radiometric	> 10
C[C@@H]1O[C@@H](O[C@H]2[C@H](Oc3cc(O)c4c(=O)cc(-c5ccc(O)cc5)oc4c3)O[C@H](CO)[C@@H](O)[C@@H]2O)[C@H](O)[C@H](O)[C@H]1O	KDR	TR-FRET	> 40
O=[N+]([O-])c1cc(I)c(O)c(C=NNc2ccc(C(F)(F)F)cc2)c1	KDR	ATP luminescence	4.44
O=C1C(=Nc2ccc(Cl)cc2)c2ccccc2N1Cc1cccc(Cl)c1	PIK3CA	ADP detection	0.322
O=C1/C(=C/c2ccc3ccccc3c2O)NC(=S)N1c1ccccc1	KDR	ELISA	0.235
O=[N+]([O-])c1cc(I)c(O)c(C=NNc2ccc(Cl)cc2)c1	KDR	ATP luminescence	7.83
COc1ccc(-c2cc(=O)c3ccc(Nc4ncc5cc(C(=O)N(C)C)n(C6CCCC6)c5n4)cc3o2)cc1	PIK3CA	radiometric	> 10
CCc1ccc(N=C2C(=O)N(Cc3ccccc3)c3ccccc32)cc1	PIK3CB	ADP detection	0.0221
CN(C)C(=O)c1cc2cnc(Nc3cc(C(=O)O)cc(-c4ccc5c(=O)cc(N6CCOCC6)oc5c4)c3)nc2n1C1CCCC1	PIK3CA	radiometric	0.111
O=[N+]([O-])c1ccc(O)c(C=NNc2ccc(Cl)cc2)c1	KDR	ATP luminescence	21.2
O=C1C(=Nc2ccccc2Br)c2ccccc2N1Cc1ccccc1	PIK3CB	ADP detection	0.0166
CN(C)C(=O)c1cc2cnc(Nc3ccc4c(=O)cc(N5CCNCC5)oc4c3)nc2n1C1CCCC1	PIK3CA	radiometric	> 10
Cc1cccc(N=C2C(=O)N(Cc3cccc(Cl)c3)c3ccccc32)c1	PIK3CB	ADP detection	0.0339
CN(C)C(=O)c1cc2cnc(Nc3ccc(-c4cccc5c(=O)cc(N6CCOCC6)oc45)cn3)nc2n1C1CCCC1	PIK3CA	radiometric	> 10
O=C(CCc1ccc(Cl)cc1)N1C(=O)C(=Nc2ccc(Cl)cc2Br)c2ccccc21	PIK3CB	ADP detection	0.81
O=C(Nc1nnc(-c2ccc3c(c2)OCCO3)o1)c1ccc(C(=O)c2ccccc2)cc1	PIK3CA	ADP detection	0.47
